Calls of active or inactive are those of the source. The calls are words filed in the database; no cut-off is given here.
Columns and labels:
[1] = tested on: U-373MG ATCC; assay: Activation of chymotrypsin-like activity of 20S proteasome in human U373 cells at 90 uM after 2 days by bioluminescence assay; format: cell-based
Procedure, shortened: (§1)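 Chymotrypsin-like site, substrate Suc-LLVY-Glo. U373 cells were seeded at 5000 cells/mL for 48 h and exposed two days. After a PBS wash and 0.025% digitonin permeabilisation, Proteasome-Glo reagent was added. Bioluminescence was read after 10 min dark incubation. Triplicates, normalised by a concurrent MTT viability assay run in identical conditions.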

[2] = tested on: U-373MG ATCC; assay: Inhibition of trypsin-like activity of 20S proteasome in human U373 cells at 90 uM after 2 days by bioluminescence assay; format: cell-based
Procedure, shortened: (§2)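 U373 GBM cells seeded at 5000 cells/mL and grown 48 h, then treated for two days. Cells washed in PBS and permeabilised with 0.025% digitonin. Proteasome-Glo reagent added with Suc-LLVY-Glo (chymotrypsin-like), Z-LRR-Glo (trypsin-like) or Z-nLPnLD-Glo (caspase-like) substrate. Luminescence read after 10 min in the dark and normalised to a parallel MTT viability assay; triplicates. MG-132 at 0.5 μM used as reference.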

[3] = tested on: U-373MG ATCC; assay: Activation of caspase-like activity of 20S proteasome in human U373 cells at 90 uM after 2 days by bioluminescence assay; format: cell-based
Procedure, shortened: (§3)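 Caspase-like site, substrate Z-nLPnLD-Glo. U373 cells were plated at 5000 cells/mL for 48 h, then treated two days. Cells were PBS-washed and permeabilised with 0.025% digitonin before Proteasome-Glo reagent was added. Luminescence was read after 10 min in the dark. Triplicates, normalised to a parallel MTT viability assay under identical conditions.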

[4] = Chemical stability of the compound in MEM cell culture medium after 7 days by HPLC analysis; format: physicochemical; details: read-out: Stability
Procedure, shortened: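 Compound incubated in MEM culture medium at 37 °C for 7 days, then analysed by HPLC on RX-C8 (5 μm) column with MeOH–water 90:10 (0.1% TFA), diode-array detection. Expressed as % of incubated compound recovered.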

[5] = tested on: A549; assay: Growth inhibition in apoptosis-resistant human A549 after 3 days by MTT assay; format: functional; details: A549, 72 h
Procedure, shortened: (§4)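 Cells grown in RPMI with 10% heat-inactivated FCS, 4 mM glutamine, gentamicin and penicillin–streptomycin. Drug exposure 3 days, growth read by MTT colorimetric assay. Nine concentrations from 0.01 to 100 μM in semilog steps, six replicates each; IC50 derived per cell line.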

[6] = tested on: SK-MEL-28; assay: Growth inhibition in apoptosis-resistant human SK-MEL-28 after 3 days by MTT assay; format: functional; details: SK-MEL-28, 72 h; procedure, shortened: as §4
[7] = tested on: T98G; assay: Growth inhibition in apoptosis-resistant human T98G after 3 days by MTT assay; format: functional; details: 72 h; procedure, shortened: as §4
[8] = Growth inhibition in apoptosis-resistant human U373 after 3 days by MTT assay; format: functional, U-373MG ATCC; details: U373 MG, 72 h; procedure, shortened: as §4
[9] = tested on: Hs 683; assay: Growth inhibition in apoptosis-sensitive human Hs683 after 3 days by MTT assay; format: functional; details: Hs 683, 72 h; procedure, shortened: as §4
[10] = tested on: PC-3; assay: Growth inhibition in apoptosis-sensitive human PC3 after 3 days by MTT assay; format: functional; details: PC-3, 72 h; procedure, shortened: as §4
[11] = tested on: MCF7; assay: Growth inhibition in apoptosis-sensitive human MCF7 after 3 days by MTT assay; format: functional; details: MCF7, 72 h; procedure, shortened: as §4
[12] = tested on: B16-F10; assay: Growth inhibition in mouse B16F10 after 3 days by MTT assay; format: functional; details: B16-F10, 72 h; procedure, shortened: as §4
[13] = Cell cycle arrest in human U373 cells assessed as accumulation of cells in G1 phase at 80 uM after 48 to 72 hrs by TUNEL-based flow cytometric analysis; format: functional; details: U-373MG ATCC
Procedure, shortened: (§5)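 A549 NSCLC and U373 GBM cells were treated 48 or 72 h and analysed with the APO AF kit. TUNEL labelling ran 1 h at 37 °C, followed by propidium iodide (5 μg/mL) with RNase. Apoptotic fraction and % cells in G1 were measured by flow cytometry. Kit negative/positive controls and 1 μM narciclasine-treated PC-3 cells served as controls.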

[14] = tested on: A549; assay: Cell cycle arrest in human A549 cells assessed as accumulation of cells in G1 phase at 100 uM after 48 to 72 hrs by TUNEL-based flow cytometric analysis; format: functional; procedure, shortened: as §5
[15] = target: T1, Peroxisome proliferator-activated receptor gamma (Homo sapiens) (UniProt P37231); assay: Activation of PPARgamma activity in human U373 cells at 90 uM after 6 hrs by spectrophotometric analysis relative to control; details: U-373MG ATCC
T1 sequence (whole entry): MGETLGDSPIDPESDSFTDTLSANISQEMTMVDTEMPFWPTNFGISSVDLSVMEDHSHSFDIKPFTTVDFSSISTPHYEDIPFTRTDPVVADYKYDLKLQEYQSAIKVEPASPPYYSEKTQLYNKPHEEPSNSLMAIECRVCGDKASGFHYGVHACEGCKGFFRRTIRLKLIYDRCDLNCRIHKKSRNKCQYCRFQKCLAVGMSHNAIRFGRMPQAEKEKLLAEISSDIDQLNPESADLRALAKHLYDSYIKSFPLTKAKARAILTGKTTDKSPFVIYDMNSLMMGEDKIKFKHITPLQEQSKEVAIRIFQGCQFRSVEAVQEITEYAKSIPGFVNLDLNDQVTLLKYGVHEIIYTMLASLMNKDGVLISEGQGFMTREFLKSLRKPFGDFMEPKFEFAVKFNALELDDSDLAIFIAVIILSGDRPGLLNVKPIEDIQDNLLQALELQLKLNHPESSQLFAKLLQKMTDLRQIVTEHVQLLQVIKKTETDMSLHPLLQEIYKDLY

[16] = target: T1, Peroxisome proliferator-activated receptor gamma (Homo sapiens); assay: Inhibition of PPARgamma activity in human U373 cells at 3 uM after 6 hrs by spectrophotometric analysis relative to control; format: cell-based; details: U-373MG ATCC
Procedure, shortened: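 Human U373 glioblastoma cells exposed to compound for 6 h, then detached with trypsin. Nuclear extracts prepared by hypotonic lysis with Nonidet P-40 and extraction buffer with protease inhibitor, clarified at 14 000 g, 4 °C. Extracts bound overnight at 4 °C in a PPAR-γ transcription factor ELISA kit, with primary antibody then HRP anti-rabbit. Absorbance read at 450 nm; triplicates, mean ± SD versus control.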

[17] = tested on: U-373MG ATCC; assay: Activation of chymotrypsin-like activity of 20S proteasome in human U373 cells at 3 uM after 2 days by bioluminescence assay; format: cell-based; procedure, shortened: as §1
[18] = tested on: U-373MG ATCC; assay: Inhibition of trypsin-like activity of 20S proteasome in human U373 cells at 3 uM after 2 days by bioluminescence assay; format: cell-based; procedure, shortened: as §2
[19] = tested on: U-373MG ATCC; assay: Activation of caspase-like activity of 20S proteasome in human U373 cells at 3 uM after 2 days by bioluminescence assay; format: cell-based; procedure, shortened: as §3

Row | remaining at 168 h [4] | GI50 [5] | GI50 [6] | GI50 [10] | GI50 [11] | GI50 [12] | Activity [15] | inhibition [16] | SMILES | Activity [1] | inhibition [2] | Activity [3] | GI50 [7] | GI50 [8] | GI50 [9] | Activity [13] | Activity [14] | Activity [17] | inhibition [18] | Activity [19]
1 | 98% | > 100000 nM | 92000 nM | 80000 nM | 76000 nM | 37000 nM | Active |  | CC1(C)[C@@H](O)CC[C@]2(C)[C@H]3C(=O)C=C4[C@@H]5C[C@@](C)(C(=O)O)CC[C@]5(C)CC[C@@]4(C)[C@]3(C)CC[C@@H]12 [ENOXOLONE] | Active | Active | Active | 85000 nM | 83000 nM | 84000 nM | inactive | inactive |  |  | 
2 | 68% | 2000 nM | 3000 nM | 2000 nM | 3000 nM | 3000 nM |  | Active | COc1cc(/C=C/C(C)=O)ccc1OC(=O)[C@@]1(C)CC[C@]2(C)CC[C@]3(C)C(=CC(=O)[C@@H]4[C@@]5(C)CC[C@H](O)C(C)(C)[C@@H]5CC[C@]43C)[C@@H]2C1 |  |  |  | 3000 nM | 2000 nM | 3000 nM |  |  | Active | Active | Active
